mHtt clearance = mutant huntingtin protein clearance; HeLa Exon1htt(103Q)mCFP, aggregate imaging; zero = plate's median compound well; actives 0.42% (n = 47,000); inhibition, % at 1.5 µM; AID 853;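 active means inhibition of aggregate fluorescence above about 70%, also judged a hit by eye on the cell image, limit read from the data, passing the limit was not always enough; inconclusive means no rule stated for this call; inactive means not judged a hit on image review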;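 further: cells exposed to compound for three days before fixation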
D1 mod = allosteric modulators of human D1 dopamine receptor; actives 5.9% (n = 58,000); HEK293 D1, CRE-luciferase, dopamine EC30 potentiation; actives deviate in either direction; B-score at 10 µM; P21728;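 active means luminescence count or its row- and column-corrected plate score outside the 99.7% band of the plate's sample wells, on either side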
Target sequence (P21728 whole entry, looked up): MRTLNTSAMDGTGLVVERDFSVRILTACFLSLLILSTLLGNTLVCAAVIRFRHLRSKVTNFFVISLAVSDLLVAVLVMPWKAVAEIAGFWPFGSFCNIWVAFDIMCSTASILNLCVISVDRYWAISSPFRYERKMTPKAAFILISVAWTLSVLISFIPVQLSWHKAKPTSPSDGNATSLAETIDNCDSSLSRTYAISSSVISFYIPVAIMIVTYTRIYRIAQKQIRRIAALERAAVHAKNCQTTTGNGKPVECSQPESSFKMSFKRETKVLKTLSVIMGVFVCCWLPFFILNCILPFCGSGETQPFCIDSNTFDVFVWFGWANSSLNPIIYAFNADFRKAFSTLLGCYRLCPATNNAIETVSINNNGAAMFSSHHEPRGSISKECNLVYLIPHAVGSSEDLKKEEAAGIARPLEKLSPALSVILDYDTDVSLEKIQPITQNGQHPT
M1 agonist = M1 muscarinic receptor agonism; CHO-M1 cells, Fluo-4 calcium fluorescence, agonist mode; hits give high values; B-score at 10 µM; actives 3% (n = 64,000);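 active means fluorescence rise, raw or as B-score row- and column-corrected plate score, outside the 99.7% band of its plate's samples, either direction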
M1 antagonist = antagonists of rat M1 muscarinic receptor; AID 628; CHO-M1 cells, Fluo-4 calcium, ACh EC80 antagonist mode; hits give low values; actives 3.4% (n = 64,000); B-score at 10 µM;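 active means calcium fluorescence response, raw or row-and-column corrected B-score, differing from the plate sample mean either way at a set confidence level, mostly lower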
AP ELISA ortho = alternative pathway complement inhibition, orthogonal assay; Human serum alternative complement pathway, LPS-coated ELISA, C3 deposition; tested in compound mixtures; inhibition, % at 5 µM; actives 0.08% (n = 62,000);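 active means inhibition above 30% in each of the two pooled mixtures holding the compound, so the lower value exceeds 30%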;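 further: 0% = serum in Mg-EGTA without compound and 100% = EDTA serum blank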
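Test system: human serum complement alternative pathway, C3 deposition onto LPS / Medium: Mg2+-EGTA GVB++ buffer containing human serum at 1:15 dilution / Probe or stimulus: Plate-bound LPS / Times: 1 h at 37 °C / Signal: ELISA with HRP anti-human C3 antibody, TMB substrate, absorbance 450 nm / Measure: percent inhibition / Repeats: two pool placements per compound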
* marks the source's active call; other numbers are inactive results; ? = inconclusive; . = not tested or not shown. This is a sample that favours compounds with a hit; in the whole collection about 9% have one here.

SMILES | mHtt clearance | D1 mod | M1 agonist | M1 antagonist | AP ELISA ortho
COc1ccc(Cn2nnnc2CN(Cc2cc3cccc(C)c3[nH]c2=O)C2CCCC2)cc1 | . | -3.3* | 2.2 | 1.1 | 1
CCOC(=O)c1c(-c2ccccc2)csc1NC(=O)C1CCCO1 (centres undefined) | -45 | . | . | . | .
Cc1c(NC(=O)Cn2nc(C(=O)O)c3ccccc3c2=O)c(=O)n(-c2ccccc2)n1C | -6 | -0.64 | 0.41 | 1* | 1
CCOC(=O)CSc1nc(C)c2cc(OC)ccc2n1 | . | -0.047 | 1.8 | 0.48 | 9
CCOC(=O)c1c(N)sc(C(=O)Nc2ccc3c(c2)OCO3)c1C | . | -4.4* | 1.2 | -0.29 | 15
O=C(NC1CC1)C1C2C3C4CC5C3C5C4C12 (centres undefined) | 16 | -0.14 | 0.81 | -0.29 | 2
Cc1ccc2c(c1)C1CN(C)CCC1N2C(=O)Nc1ccc(Cl)cc1 (centres undefined) | 12 | -4.2* | -1.4 | -1.3 | 16
CCOC(=O)N1CCC(NC(=O)c2ccc(CS(=O)(=O)c3ccccc3C)o2)CC1 | ? | -1.3 | 0.14 | 0.48 | 17
CC1(C)CC(=O)C(C(=S)Nc2ccccc2)=C(NCCN2CCOCC2)C1 | -5 | . | . | . | .
CCn1ncc(C2=NOC(C(=O)Nc3c(C)nn(Cc4ccc(F)cc4)c3C)C2)c1C (centres undefined) | . | -1.7 | -2.5* | -0.18 | 9
COc1ccccc1-n1c(SCC(N)=O)nnc1-c1ccccc1 | 41 | -0.38 | -1.4 | -0.02 | -1
CC(=O)C1=C(O)CCC1=N | . | -0.026 | 1.3 | -0.67 | 39*
Cc1ccc(C)c(N2CCN(C(=O)c3ccc(NS(=O)(=O)c4c(C)noc4C)cc3)CC2)c1 | . | -0.84 | 0.09 | 2.2* | -10
CCN(CC)c1nc2c(s1)C(=O)CC(C)(C)C2 | -89 | . | . | . | .
CCOC(=O)N1CCN(S(=O)(=O)c2cc(Br)cnc2N)CC1 | . | -3.3* | . | . | -1
O=C(CC1Oc2ccccc2NC1=O)NC1CCCC1 (centres undefined) | . | 0.54 | -0.9 | 0.016 | 18
COc1ccccc1S(=O)(=O)Cc1ccc(C(=O)N2CCN(c3ccc(C)cc3)C(C)C2)o1 (centres undefined) | . | -2.8* | 3.3 | -1.8 | -2
COC(=O)C1=CN(C)C=C(C(=O)OC)C1c1ccsc1 | . | . | -0.071 | 0.89 | 2
COCCCNC(CC(=O)Nc1ccccc1C(=O)OC)C(=O)O (centres undefined) | . | -0.6 | 0.19 | -0.26 | 3
CC(C)(C)c1csc(NC(=O)Cn2cnc3ccccc3c2=O)n1 | 26 | -0.076 | 2.5 | -0.53 | 20
COC(=O)c1ccc(CSc2nnc(-c3ccncc3)n2Cc2ccccc2)o1 | . | 1.9 | -0.26 | -0.12 | 18
CCOn1c(=O)c(-c2ccc(Cl)cc2)[n+]([O-])c2ccccc21 | 11 | . | . | . | .
Cc1nc2ccccc2c2oc(C(=O)NCc3ccccn3)cc12 | . | -3.7* | -1.6 | 0.18 | 4
O=C(COc1ccc(Cl)cc1Cl)Nc1ccccn1 | -2 | -4.5* | -0.89 | -0.19 | 0
CCC(=O)Nc1ccc2oc(-c3ccccc3Br)nc2c1 | 13 | -0.29 | -0.00011 | 0.082 | -19
SMILES | mHtt clearance | D1 mod | M1 agonist | M1 antagonist | AP ELISA ortho
COc1ccc(N2CCN(CCNC(=O)C3CCN(S(=O)(=O)c4cccs4)CC3)CC2)cc1 | 7 | -0.93 | -0.73 | -0.035 | 4
CCn1nnc(NC(=O)c2cccnc2)n1 | . | 0.0048 | -0.96 | 0.77* | -20
Cc1ccccc1C1CC(c2ccccc2OC(F)F)Nc2ncnn21 (centres undefined) | . | 1.5 | -0.36 | 0.64 | 5
O=C(c1cc2c(=O)oc3ccccc3c2s1)N1CCOCC1 | 33 | -4.6* | . | . | 4
CCCn1c(=N)n(CCOCCOCCn2c(=N)n(CCC)c3ccccc32)c2ccccc21 | 22 | . | . | . | .
C=CCn1sc(=N)c(C#N)c1N | . | . | -0.16 | -0.085 | -3
CC(C)Cn1c2nc3ccccc3nc2c2c(=O)n(CCN3CCOCC3)cnc21 | . | 4.8* | -1.1 | -0.048 | 15
CCOC(=O)C1CCCN(c2nc3ccccc3nc2C(C#N)C(=O)NCc2ccccc2)C1 (centres undefined) | . | 0.61 | 21* | 0.026 | 0
Cc1cc(C)c(C#N)c(SCC(=O)N2CCN(Cc3ccccc3)CC2)n1 | -35 | 0.17 | 0.076 | 0.059 | .
O=C(CN1CCC(n2nnc3cc(F)ccc32)CC1)Nc1ccccc1N1CCOCC1 | -17 | -3.1* | 0.35 | -0.067 | .
CC1CC=C2C(C#N)=C(N)C(C#N)(C#N)C(c3cccs3)C2C1 (centres undefined) | . | -3 | 12* | 1.1 | 7
Fc1cccc(-c2cc3nc4c(c(N5CCN(c6cnccn6)CC5)n3n2)CCCC4)c1 | 32 | 0.3 | 14* | 0.0026 | -8
O=C1c2ccccc2N(Cc2ccc(Cl)cc2)C2=NCCN12 | . | 11* | -0.032 | 0.72 | 5
COCCNC(=O)CSc1nc2ccccc2c(=O)n1CCCC(=O)NCc1ccccc1 | -41 | -0.12 | -0.73 | 0.5 | 17
CCOCCOC(=O)c1ccc(-n2cncn2)nc1 | 35 | . | . | . | .
CC1CCN(c2nc3ccccc3nc2C(C#N)C(=O)OC2CCCCC2)CC1 (centres undefined) | 33 | -0.44 | 3.2 | 1.5* | 7
Cc1nn(-c2nc3ccccc3s2)c(C)c1Oc1ccccc1O | . | -0.48 | 0.5 | 0.011 | 19
CCc1ccc2oc(-c3cc(N=Cc4cccc(OC)c4O)ccc3O)nc2c1 | 39 | -5.6* | -0.041 | 0.19 | .
CCNC(=O)CSc1nc2cc(OC)c(OC)cc2c(=O)n1CCC1=CCCCC1 | . | -0.14 | 0.29 | 0.26 | 23
Cn1cc(-c2nc3ccccc3[nH]2)c2ccccc21 | . | -4.1* | -0.66 | -0.053 | 6
C(=C\c1ccccc1)/CN1CCN(c2ncnc3c2oc2ccccc23)CC1 | . | -1.6 | 6.9* | -0.65 | 8
COC(=O)c1ccccc1NC(=O)c1cnn2c(C(F)F)cc(C3CC3)nc12 | 76* | 0.4 | -0.43 | -0.056 | 4
c1ccc2c(c1)CCN2CCN1CCc2ccccc21 | . | -3.2* | 0.0097 | 0.011 | 6
COc1ccc(Cn2nnnc2C(c2cccs2)N2CCOCC2)cc1 (centres undefined) | 26 | -1.2 | -0.0052 | 2.3* | 8
CCOC(=O)c1c(C)sc2c1N(C(C)=O)c1cc(Cl)ccc1S2 | -34 | . | . | . | .
SMILES | mHtt clearance | D1 mod | M1 agonist | M1 antagonist | AP ELISA ortho
O=S(=O)(Nc1cccnc1)c1cccs1 | -18 | 0.041 | 0.068 | 2.4* | 5
CN(C)C(=O)CSc1nc(SCC(=O)N(C)C)n(-c2ccccc2)n1 | . | 0.18 | 0.78 | 0.24 | 13
CCCn1nc(NC(=O)c2cccs2)c2cc3cc(OC)ccc3nc21 | . | 0.18 | 3.6* | -1.4 | 6
CC(=O)Nc1ccc2oc(-c3ccccc3Br)nc2c1 | 34 | -2.8* | -0.051 | 0.12 | -12
COc1ccc(C(=O)NCCn2ccc3ccccc32)c(OC)c1 | . | -1.2 | -0.68 | 0.05 | -5
Cc1c(C(=O)N2CCOCC2)sc2nc(-c3ccccc3)cn12 | 53 | -0.48 | -0.46 | 1.1 | 3
NC(=O)CSc1nnc(-c2ccc(S(=O)(=O)N3CCOCC3)cc2)n1Cc1ccccc1 | 27 | . | -0.91 | 2.3* | 13
CCCOc1ccc(-c2nnc(-c3ccco3)o2)cc1 | . | -4.7* | 0.52 | -0.11 | 0
